Columns and labels:
[1] = target: T1, Mineralocorticoid receptor (Homo sapiens, UniProt P08235); assay: Antagonistic activity was determined in Human mineralocorticoid receptor(hMR) of CV-1 cells in cotransfection assay.; type: functional, cell-based
T1 sequence (P08235 whole entry): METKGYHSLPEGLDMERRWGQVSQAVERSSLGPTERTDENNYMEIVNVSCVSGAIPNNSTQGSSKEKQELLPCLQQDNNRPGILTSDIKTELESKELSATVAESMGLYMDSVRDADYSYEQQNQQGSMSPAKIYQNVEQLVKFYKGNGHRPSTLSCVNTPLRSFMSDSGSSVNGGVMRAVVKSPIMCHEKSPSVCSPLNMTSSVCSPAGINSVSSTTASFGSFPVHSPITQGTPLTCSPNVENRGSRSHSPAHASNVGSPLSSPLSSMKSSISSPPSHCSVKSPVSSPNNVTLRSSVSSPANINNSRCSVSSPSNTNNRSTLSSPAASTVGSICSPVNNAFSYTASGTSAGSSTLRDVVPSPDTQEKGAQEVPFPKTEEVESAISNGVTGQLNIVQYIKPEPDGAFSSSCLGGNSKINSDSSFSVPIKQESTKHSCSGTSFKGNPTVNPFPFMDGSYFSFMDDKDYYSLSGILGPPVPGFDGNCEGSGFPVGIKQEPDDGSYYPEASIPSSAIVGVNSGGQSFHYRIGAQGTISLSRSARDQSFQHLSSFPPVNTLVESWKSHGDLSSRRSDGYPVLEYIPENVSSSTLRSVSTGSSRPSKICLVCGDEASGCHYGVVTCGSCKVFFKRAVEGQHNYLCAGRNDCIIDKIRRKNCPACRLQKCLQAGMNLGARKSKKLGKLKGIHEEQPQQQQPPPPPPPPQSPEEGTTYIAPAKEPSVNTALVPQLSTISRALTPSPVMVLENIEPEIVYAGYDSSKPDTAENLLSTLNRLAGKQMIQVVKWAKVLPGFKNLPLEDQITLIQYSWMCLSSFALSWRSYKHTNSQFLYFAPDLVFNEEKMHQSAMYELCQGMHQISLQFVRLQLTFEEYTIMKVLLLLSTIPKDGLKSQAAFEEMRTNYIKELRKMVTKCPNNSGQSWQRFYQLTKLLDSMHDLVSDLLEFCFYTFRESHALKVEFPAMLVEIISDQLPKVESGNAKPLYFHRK

[2] = target: T2, Progesterone receptor (Homo sapiens) (UniProt P06401); assay: Agonist efficacy for human progesterone receptor (hPR) was compared to that of progesterone (100%); type: functional
T2 sequence (whole entry): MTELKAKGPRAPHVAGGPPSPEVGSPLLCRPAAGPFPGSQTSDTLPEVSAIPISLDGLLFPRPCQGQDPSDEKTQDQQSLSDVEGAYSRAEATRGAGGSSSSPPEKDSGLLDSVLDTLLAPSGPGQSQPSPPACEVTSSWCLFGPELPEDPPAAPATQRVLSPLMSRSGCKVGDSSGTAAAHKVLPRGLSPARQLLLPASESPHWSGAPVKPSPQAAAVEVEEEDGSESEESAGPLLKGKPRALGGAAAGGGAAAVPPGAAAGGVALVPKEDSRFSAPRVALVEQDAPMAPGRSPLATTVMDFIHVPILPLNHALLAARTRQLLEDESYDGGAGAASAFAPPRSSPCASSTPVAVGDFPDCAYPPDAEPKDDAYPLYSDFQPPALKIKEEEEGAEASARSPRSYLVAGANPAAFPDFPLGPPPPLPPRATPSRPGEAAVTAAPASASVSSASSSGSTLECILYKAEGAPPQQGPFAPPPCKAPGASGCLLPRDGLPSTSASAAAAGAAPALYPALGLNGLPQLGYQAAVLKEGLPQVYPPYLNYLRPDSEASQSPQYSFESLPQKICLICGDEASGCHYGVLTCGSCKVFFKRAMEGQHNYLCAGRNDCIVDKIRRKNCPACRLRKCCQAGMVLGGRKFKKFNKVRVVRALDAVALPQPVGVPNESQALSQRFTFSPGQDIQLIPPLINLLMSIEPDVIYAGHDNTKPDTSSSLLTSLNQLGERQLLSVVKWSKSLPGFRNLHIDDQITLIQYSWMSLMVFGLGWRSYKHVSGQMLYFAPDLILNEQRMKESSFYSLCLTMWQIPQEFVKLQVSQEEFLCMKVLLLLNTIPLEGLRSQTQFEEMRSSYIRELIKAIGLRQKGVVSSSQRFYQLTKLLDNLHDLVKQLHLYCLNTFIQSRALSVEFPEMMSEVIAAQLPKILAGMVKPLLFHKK
Outline: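 Cotransfection assay in CV-1 cells transiently transfected by calcium phosphate coprecipitation with hPR plasmid, MTV-LUC reporter, pRS-β-Gal and filler DNA. Full dose–response curves from 10^-12 to 10^-5 M were run. […] Values are the mean of at least three experiments with triplicate determinations, or of two experiments, or a single experiment.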

Row | IC50 [1] [nM] | Efficacy [2] [%] | SMILES
1 | 1000 | 83 | CC1=CC(C)(C)Nc2ccc3c(c21)C(c1ccc(C)c(F)c1)Oc1ccccc1-3 (stereo not drawn)
2 | 1590 | 59 | CC1=CC(C)(C)Nc2ccc3c(c21)C(c1ccc(C)cc1)Oc1ccccc1-3 (stereo not drawn)
3 | > 10000 | 65 | CC1=CC(C)(C)Nc2ccc3c(c21)C(c1cc(C)cc(Br)c1)Oc1ccccc1-3 (stereo not drawn)
4 | 977 | 59 | CC1=CC(C)(C)Nc2ccc3c(c21)C(c1ccc(Br)cc1)Oc1ccccc1-3 (stereo not drawn)
5 | 2030 | 68 | CC1=CC(C)(C)Nc2ccc3c(c21)C(c1ccc(Cl)c(C)c1)Oc1ccccc1-3 (stereo not drawn)
6 | 2220 | 96 | CC1=CC(C)(C)Nc2ccc3c(c21)C(c1cccc(C(F)(F)F)c1)Oc1ccccc1-3 (stereo not drawn)
7 | 1360 | 59 | CC1=CC(C)(C)Nc2ccc3c(c21)C(c1ccc(Cl)c(F)c1)Oc1ccccc1-3 (stereo not drawn)
8 | 1070 | 77 | CC1=CC(C)(C)Nc2ccc3c(c21)C(c1cccc(Br)c1)Oc1ccccc1-3 (stereo not drawn)
9 | 1060 | 66 | CC1=CC(C)(C)Nc2ccc3c(c21)C(c1ccc(Cl)c(Cl)c1)Oc1ccccc1-3 (stereo not drawn)
10 | > 10000 | 57 | CC1=CC(C)(C)Nc2ccc3c(c21)C(c1cc(Cl)cc(Cl)c1)Oc1ccccc1-3 (stereo not drawn)

Row | SMILES | IC50 [1] [nM] | Efficacy [2] [%]
11 | CC1=CC(C)(C)Nc2ccc3c(c21)C(c1ccc(Cl)cc1)Oc1ccccc1-3 (stereo not drawn) | 1520 | 
12 | CC1=CC(C)(C)Nc2ccc3c(c21)C(c1cccc(Cl)c1)Oc1ccccc1-3 (stereo not drawn) | 748 | 76
